Screening data: PubChem, several laboratories
Shown are actives, neighbours in structure and some others; about 1.5% of the full set was active somewhere.
Lipid droplet – inhibitors of hepatocyte lipid droplet formation, primary screen, imaging, high-throughput imaging, BODIPY stain | inhibition, % at 6.5 µM | AML12 mouse hepatocytes, oleate lipid droplets | actives 0.4% (n = 240,000);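 active = lipid droplet intensity inhibited by at least 50%, with more than 500 cells counted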
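Assay system: AML12 hepatocytes (mouse); Probe or stimulus: oleic acid at 100 µM to induce lipid droplet formation; Dosing: compound at 6.5 µM only; Schedule: compound with oleate, overnight; Detection: fluorescence imaging, 20x objective, two fields per well; Measure: % inhibition of lipid droplet signal.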
PPC-1+TRAIL kill – compounds killing PPC-1 cancer cells with TRAIL present, primary screen, TRAIL potentiator project, ATPLite luminescence, uHTS; AID 1443, 2008; PPC-1 cells + TRAIL, ATPLite viability luminescence; cell killing (% activity), % at 4 µM or 5 µM; actives 0.41% (n = 220,000);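 active = cell killing above 50% in the first pass at 4 µM, then a duplicate retest at 5 µM averaging 50% or more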
STAT1 blocker – STAT1 signaling inhibitors, primary screen, cell-based, HTS, luciferase reporter. actives 0.35% (n = 200,000). NIH 3T3 STAT1-luciferase reporter, IFN-gamma, luminescence. AID 920, 2007. inhibition, % at 5.5 µM;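 active = inhibition above a set limit, the mean inhibition across all tested compounds plus 3 SD, cut at about 34% in these data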
Platelet DG rel – inhibitors of platelet dense granule secretion, primary screen, cell-based, MLPCN, human platelets. human platelet-rich plasma, SFLLRN dense granule ATP release, luminescence. inhibition, %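 (compounds screened at 7.5 µM in platelet-rich plasma)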. actives 0.22% (n = 300,000). AID 1663, 2009;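 active = mean replicate score, as percent of positive control, at or above 50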
H9c2 TAG inh – inhibitors of triacylglycerol accumulation, primary screen, cell-based, uHTS, fluorescence, H9c2 | H9c2 cells, Nile Red lipid (TAG) fluorescence; cells loaded with 200 µM oleic acid | inhibition, % at 12.5 µM | actives 0.66% (n = 230,000) | AID 651582, 2012;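 active = pattern-corrected inhibition of lipid staining of at least 50% with the nuclear-stain viability signal not falling by more than 50%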
STAT3 inh – IL-6 driven STAT3 reporter inhibitors, primary screen, U3A cells, luciferase, luminescence, MLSCN library; IL-6 STAT3-luciferase reporter; host cell line lacks STAT1; inhibition, % at 5.5 µM; actives 0.89% (n = 190,000); AID 862, 2007;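 active = inhibition above the mean inhibition across all screened compounds plus 3 SD, cut at about 44% in these data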
Hep lipid conf – hepatocyte lipid droplet accumulation inhibitors, confirmation, imaging, AML12 mouse hepatocytes, single concentration, high-content; shares compounds with Lipid droplet; BODIPY lipid droplet imaging; droplets induced with 100 µM oleic acid; inhibition, % at 5.2 µM; actives 65% (n = 870); AID 463183, 2010;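 active = inhibition of lipid droplet metric at least 50%, with more than 300 cells in each of four replicates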
AML12 tox img – AML12 hepatocyte cytotoxicity, counter-screen for hepatic lipid droplet formation project, imaging, DAPI nuclear morphology imaging; shares compounds with Lipid droplet; actives 3% (n = 870); z-score at 5 µM; AML12 mouse hepatocytes; active compounds read high; cells fed 100 µM oleate overnight; in the data active = z-score above about 6.3;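 also: compound exposure lasted overnight at 37 °C before fixation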
AML12 tox conf – AML12 hepatocyte cytotoxicity, confirmation, cytotoxicity control for hepatic lipid droplet formation project, cell-based, single concentration. shares compounds with Lipid droplet. AML12 mouse hepatocyte viability, ATP luminescence; cells loaded with 100 µM oleic acid. cytotoxicity, % at 50 µM. 530 tested, under 10 active. AID 463219, 2010;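 active = cytotoxicity above 50% in each of four replicates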;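 also: compound exposure lasted overnight at 37 °C before the ATP read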
Numbers stand for hits; – = inactive; · = not tested or not shown.

SMILES | Lipid droplet | PPC-1+TRAIL kill | STAT1 blocker | Platelet DG rel | H9c2 TAG inh | STAT3 inh | Hep lipid conf | AML12 tox img | AML12 tox conf
COc1ccc(N=C2C(=Nc3ccc(OC)cc3)N(c3ccc(OC)cc3)C(=S)N2C)cc1 | 58 | – | – | – | · | – | 109 | – | –
COc1cc2c(cc1NC(=O)CSc1nc3ccc(C)cc3[nH]1)oc1ccccc12 | 52 | – | – | – | · | – | 99 | – | ·
COC(=O)c1c(N2C(=O)[C@H]3[C@@H](C2=O)[C@]2(C(=O)Nc4c(C)cc(C)cc42)N2CCC[C@@H]32)sc(C)c1C | 68.0 | · | – | – | – | – | – | – | ·
CCOC(=O)c1cc(=O)nc(N)s1 | · | · | · | · | – | · | · | · | ·
CCOc1cc(/C=N\Nc2nc(Nc3ccccc3)nc(N3CCOCC3)n2)ccc1OC(=O)c1ccco1 | 132.0 | – | – | – | – | – | 108.8 | 20.5 | ·
CCOc1ccccc1NC(=O)CSc1nnc(Cn2c(=O)sc3ccccc32)n1C | 52.7 | – | – | · | – | – | – | – | ·
Cc1ccc(S(=O)(=O)N2CCC(C(=O)OCC(=O)N3C(C)CCCC3C)CC2)cc1C (stereo unspecified) | · | · | · | · | – | · | · | · | ·
Cc1c(C(=O)NC2CC(C)(C)NC(C)(C)C2)oc2c(Cl)cccc12 | · | · | · | · | – | · | · | · | ·
Cc1cc(C)nc(Nc2nc3ccccc3[nH]2)n1 | 58.2 | – | – | – | – | – | – | – | ·
Nc1nc(CCl)nc(Nc2ccccc2)n1 | – | – | – | – | – | – | · | · | ·
O=C(CSc1nc2ccc(NC(=O)CSc3nnnn3Cc3ccccc3)cc2s1)Nc1ccccc1 | – | – | – | – | – | – | · | · | ·
Cc1ccc2[nH]c(C)c(CC(=O)NCc3ccccc3)c2c1 | 72 | · | · | – | · | · | 68 | – | –
O=C(CCNC(=O)C1CCN(S(=O)(=O)c2ccc(F)cc2)CC1)NCc1ccccc1Cl | 51 | · | · | – | · | · | – | – | ·
CNC(=S)N1CCc2cc(OC)c(OC)cc2C1COc1ccc(OC)cc1 (stereo unspecified) | – | – | – | – | – | – | · | · | ·
CCC(C(=O)NCc1cccc(C)c1)n1nc(C)c2c(C)n(-c3ccccc3)nc2c1=O (stereo unspecified) | 64.0 | · | · | – | · | · | 78.2 | – | –
Cc1ccc(C2=NC3(CCCCC3)N=C2SCC(=O)Nc2ccc3c(c2)OCCO3)cc1 | 54.2 | – | – | – | – | – | 70.1 | – | –
O=C(NCc1ccc(C(=O)O)cc1)OCc1ccccc1 | 63.0 | – | – | – | – | – | – | – | ·
CCC(C)C(NC(=O)c1ccccc1NC(=O)c1ccc(OC)cc1)C(=O)NCc1ccco1 (stereo unspecified) | 69.8 | – | – | – | · | – | 100.5 | – | –
Cc1cc(C)c(S(=O)(=O)N2CCOC2CNC(=O)C(=O)NCCc2c[nH]c3ccccc23)c(C)c1 (stereo unspecified) | 76 | – | – | – | – | – | 77 | – | –
COCCNC(=S)N1CCc2cc(OC)c(OC)cc2C1COc1cc(C)cc(C)c1 (stereo unspecified) | 61.6 | – | – | – | · | – | 90.3 | – | –
CN(C)C(=O)NC1c2ccccc2-c2ccccc21 | – | · | · | – | · | · | · | · | ·
CCC(=O)N1CCC1(C)C(=O)Nc1ccc2c(c1)CCN2C(C)=O (stereo unspecified) | · | · | · | · | – | · | · | · | ·
CC(C)CCNC(=O)c1cc(S(=O)(=O)N2CCC3(CC2)OCCO3)ccc1F | · | · | · | · | – | · | · | · | ·
CC(=O)C1=C(O)C(CSCc2ccccc2)N(C)C1=O (stereo unspecified) | · | · | · | · | – | · | · | · | ·
CC(C)C(=O)N1CCCC1(C)C(=O)Nc1ccc(F)cc1 (stereo unspecified) | · | · | · | · | – | · | · | · | ·
